Assay results reported in ChEMBL document CHEMBL1155504, “Synthesis of 4-[(diethylamino)methyl]-phenol derivatives as novel cholinesterase inhibitors with selectivity towards butyrylcholinesterase” (Bioorg Med Chem Lett, 2010).
pIC50: −log10 of the molar value. Calls of active or inactive are those of the source. The rule behind the calls is not given here.

Key:
Acetylcholinesterase = Acetylcholinesterase (Electrophorus electricus, UniProt O42275); test: Inhibition of electric eel AChE after 15 mins by Ellman's method
Cholinesterase = Cholinesterase (Equus caballus, UniProt P81908); test: Inhibition of horse serum BChE after 15 mins by Ellman's method
[1] = Selectivity ratio of IC50 for electric eel AChE to IC50 for horse serum BChE
In short: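 Ellman assay for each enzyme: enzyme, DTNB and test compound in 0.1 M potassium phosphate buffer, pH 8.0, pre-incubated 15 min at 37 °C. Started with ATC (AChE) or BTC (BChE) and read at 412 nm for 1 min. Five compound concentrations, each in triplicate; DMSO reference, enzyme-free blank. Ratio taken from the two IC50 values.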

[2] = target: Acetylcholinesterase (Electrophorus electricus) (UniProt O42275); test: Mixed-type inhibition of electric eel AChE at 50 to 100 nM by Lineweaver-Burke plot analysis
In short: (§1)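 Ellman assay: enzyme, DTNB and inhibitor in 0.1 M potassium phosphate buffer, pH 8.0, pre-incubated 15 min at 37 °C. Reaction started with acetylthiocholine at 100–400 (unit unclear) and followed by absorbance at 412 nm. Inhibitor absent or at two levels. Inhibition type assigned from Lineweaver–Burk plots (1/V versus 1/[S]).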

[3] = target: Cholinesterase (Equus caballus) (UniProt P81908); test: Mixed-type inhibition of horse serum BChE at 10 to 20 nM by Lineweaver-Burke plot analysis
In short: as §1, with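 “butyrylthiocholine” for “acetylthiocholine”, “100–500” for “100–400”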

Chain of Cholinesterase (P81908 whole entry): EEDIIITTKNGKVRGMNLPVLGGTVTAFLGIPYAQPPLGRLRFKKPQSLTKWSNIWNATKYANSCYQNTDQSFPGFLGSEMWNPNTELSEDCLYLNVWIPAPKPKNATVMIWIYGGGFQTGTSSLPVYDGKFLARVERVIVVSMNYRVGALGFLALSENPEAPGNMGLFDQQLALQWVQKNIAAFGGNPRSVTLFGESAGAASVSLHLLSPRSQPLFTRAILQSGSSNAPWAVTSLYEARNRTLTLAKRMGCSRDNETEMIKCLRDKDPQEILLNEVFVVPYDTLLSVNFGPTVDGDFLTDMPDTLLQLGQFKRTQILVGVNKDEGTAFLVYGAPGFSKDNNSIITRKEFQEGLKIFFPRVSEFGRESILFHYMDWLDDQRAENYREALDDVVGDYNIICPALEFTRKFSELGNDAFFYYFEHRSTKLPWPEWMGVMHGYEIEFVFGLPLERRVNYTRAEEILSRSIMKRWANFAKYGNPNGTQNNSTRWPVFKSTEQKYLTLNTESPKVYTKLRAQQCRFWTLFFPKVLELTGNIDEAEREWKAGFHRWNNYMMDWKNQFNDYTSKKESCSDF
Chain of Acetylcholinesterase (O42275 whole entry): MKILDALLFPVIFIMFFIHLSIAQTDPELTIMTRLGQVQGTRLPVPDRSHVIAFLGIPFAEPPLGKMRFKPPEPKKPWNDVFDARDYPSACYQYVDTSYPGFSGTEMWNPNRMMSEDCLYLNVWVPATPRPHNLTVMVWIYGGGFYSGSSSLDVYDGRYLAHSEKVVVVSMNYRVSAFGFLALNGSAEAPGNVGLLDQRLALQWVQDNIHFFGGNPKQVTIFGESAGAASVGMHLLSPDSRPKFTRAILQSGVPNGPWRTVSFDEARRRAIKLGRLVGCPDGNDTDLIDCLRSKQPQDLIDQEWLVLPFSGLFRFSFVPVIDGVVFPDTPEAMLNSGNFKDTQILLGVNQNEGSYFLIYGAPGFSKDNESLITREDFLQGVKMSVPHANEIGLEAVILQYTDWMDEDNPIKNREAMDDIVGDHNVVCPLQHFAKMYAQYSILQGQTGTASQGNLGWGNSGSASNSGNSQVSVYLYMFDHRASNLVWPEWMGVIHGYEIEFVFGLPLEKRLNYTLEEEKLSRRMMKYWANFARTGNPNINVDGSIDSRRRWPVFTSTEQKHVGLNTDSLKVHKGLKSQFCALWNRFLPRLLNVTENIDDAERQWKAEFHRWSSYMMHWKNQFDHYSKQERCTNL
Chain of Cholinesterase (Equus caballus) (P81908 whole entry): as the sequence (P81908 whole entry) above
Chain of Acetylcholinesterase (Electrophorus electricus) (O42275 24-633 limits assumed): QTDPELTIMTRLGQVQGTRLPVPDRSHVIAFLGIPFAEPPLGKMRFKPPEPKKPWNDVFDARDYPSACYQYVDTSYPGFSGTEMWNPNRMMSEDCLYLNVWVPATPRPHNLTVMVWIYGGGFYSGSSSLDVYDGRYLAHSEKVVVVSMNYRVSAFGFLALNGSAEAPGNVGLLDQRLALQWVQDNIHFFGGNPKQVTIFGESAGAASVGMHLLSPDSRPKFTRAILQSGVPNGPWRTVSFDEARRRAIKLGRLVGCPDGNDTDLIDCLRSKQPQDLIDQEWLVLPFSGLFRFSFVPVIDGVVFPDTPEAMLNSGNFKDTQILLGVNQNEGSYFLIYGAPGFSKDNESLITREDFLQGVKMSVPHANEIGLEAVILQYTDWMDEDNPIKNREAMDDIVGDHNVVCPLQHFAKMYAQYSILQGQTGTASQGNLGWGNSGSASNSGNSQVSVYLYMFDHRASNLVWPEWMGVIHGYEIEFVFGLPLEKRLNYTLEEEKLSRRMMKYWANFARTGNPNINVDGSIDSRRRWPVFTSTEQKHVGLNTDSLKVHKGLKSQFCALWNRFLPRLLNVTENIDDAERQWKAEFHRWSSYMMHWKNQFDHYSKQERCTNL

Question: With `CCN(CC)Cc1ccc(OCCCCCCCCCCN2CCCC2)cc1` as the compound, how does the pIC50 (Acetylcholinesterase) read?
Answer: The pIC50 was 6.52.

Question: What about the pIC50 (Cholinesterase) of the same compound?
Answer: The pIC50 was 7.17.

Question: And the Ratio IC50 [1]?
Answer: Its Ratio IC50 is 4.41.

Question: What does the source list for `CCN(CC)Cc1ccc(OCCCCCN2CCCC2)cc1`?
Answer: pIC50 (Acetylcholinesterase): 6.30; pIC50 (Cholinesterase): 5.81; Ratio IC50 [1]: 0.32

Question: With `CCN(CC)CCCCOc1ccc(CN(CC)CC)cc1` as the compound, how does the pIC50 (Acetylcholinesterase) read?
Answer: Its pIC50 is 4.97.

Question: What about the pIC50 (Cholinesterase) of the same compound?
Answer: The pIC50 was 5.56.

Question: And the Ratio IC50 [1]?
Answer: Its Ratio IC50 is 3.87.

Question: Which results are given for `CCN(CC)Cc1ccc(OCCCCCCN2CCN(C)CC2)cc1`?
Answer: pIC50 (Acetylcholinesterase): 5.74; pIC50 (Cholinesterase): 5.42; Ratio IC50 [1]: 0.48

Question: With `CCN1CCN(CCCCCOc2ccc(CN(CC)CC)cc2)CC1` as the compound, how does the pIC50 (Acetylcholinesterase) read?
Answer: The pIC50 was 5.75.

Question: What about the pIC50 (Cholinesterase) of the same compound?
Answer: Its pIC50 is 5.51.

Question: What about the Ratio IC50 [1] of the same compound?
Answer: The Ratio IC50 was 0.57.

Question: Which results are given for `CCN(CC)CCCCCOc1ccc(CN(CC)CC)cc1`?
Answer: pIC50 (Acetylcholinesterase): 5.08; pIC50 (Cholinesterase): 5.35; Ratio IC50 [1]: 1.89

Question: With `CCN(CC)CCCCCCCCOc1ccc(CN(CC)CC)cc1` as the compound, how does the pIC50 (Acetylcholinesterase) read?
Answer: The pIC50 was 6.85.

Question: And the pIC50 (Cholinesterase)?
Answer: The pIC50 was 7.32.

Question: What about the Ratio IC50 [1] of the same compound?
Answer: The Ratio IC50 was 2.99.

Question: With `CCN(CC)Cc1ccc(OCCCCN2CCCCC2)cc1` as the compound, how does the pIC50 (Acetylcholinesterase) read?
Answer: Its pIC50 is 5.17.

Question: And the pIC50 (Cholinesterase)?
Answer: Its pIC50 is 6.15.

Question: And the Ratio IC50 [1]?
Answer: The Ratio IC50 was 9.4.

Question: Which results are given for `CCN1CCN(CCCCCCCCOc2ccc(CN(CC)CC)cc2)CC1`?
Answer: pIC50 (Acetylcholinesterase): 7.11; pIC50 (Cholinesterase): 7.85; Ratio IC50 [1]: 5.38

Question: With `CCN(CC)Cc1ccc(OCCN2CCN(C)CC2)cc1` as the compound, how does the pIC50 (Acetylcholinesterase) read?
Answer: Its pIC50 is 4.94.

Question: What about the pIC50 (Cholinesterase) of the same compound?
Answer: Its pIC50 is 4.69.

Question: What about the Ratio IC50 [1] of the same compound?
Answer: Its Ratio IC50 is 0.56.

Question: Which results are given for `CCCCN(CCCC)CCCCCOc1ccc(CN(CC)CC)cc1`?
Answer: pIC50 (Acetylcholinesterase): 5.61; pIC50 (Cholinesterase): 5.72; Ratio IC50 [1]: 1.29

Question: With `CCCN(CCC)CCCCCCCCOc1ccc(CN(CC)CC)cc1` as the compound, how does the pIC50 (Acetylcholinesterase) read?
Answer: The pIC50 was 6.77.

Question: And the pIC50 (Cholinesterase)?
Answer: Its pIC50 is 8.04.

Question: And the Ratio IC50 [1]?
Answer: The Ratio IC50 was 18.8.

Question: With `CCN(CC)Cc1ccc(OCCCCCCCCCCN2CCN(C)CC2)cc1` as the compound, how does the pIC50 (Acetylcholinesterase) read?
Answer: Its pIC50 is 6.27.

Question: What about the pIC50 (Cholinesterase) of the same compound?
Answer: Its pIC50 is 7.48.

Question: And the Ratio IC50 [1]?
Answer: The Ratio IC50 was 16.5.

Question: With `CCCN(CCC)CCCCCCCCCCOc1ccc(CN(CC)CC)cc1` as the compound, how does the pIC50 (Acetylcholinesterase) read?
Answer: Its pIC50 is 6.47.

Question: And the pIC50 (Cholinesterase)?
Answer: Its pIC50 is 7.59.

Question: And the Ratio IC50 [1]?
Answer: The Ratio IC50 was 13.1.

Question: What does the source list for `CCCN(CCC)CCCCCCOc1ccc(CN(CC)CC)cc1`?
Answer: pIC50 (Acetylcholinesterase): 5.67; pIC50 (Cholinesterase): 5.87; Ratio IC50 [1]: 1.61

Question: With `CCN(CC)Cc1ccc(OCCCCCCN2CCCCC2)cc1` as the compound, how does the pIC50 (Acetylcholinesterase) read?
Answer: Its pIC50 is 6.05.

Question: And the pIC50 (Cholinesterase)?
Answer: Its pIC50 is 5.86.

Question: And the Ratio IC50 [1]?
Answer: The Ratio IC50 was 0.65.

Question: With `CCCN(CCC)CCCCOc1ccc(CN(CC)CC)cc1` as the compound, how does the pIC50 (Acetylcholinesterase) read?
Answer: The pIC50 was 4.86.

Question: What about the pIC50 (Cholinesterase) of the same compound?
Answer: The pIC50 was 4.93.

Question: What about the Ratio IC50 [1] of the same compound?
Answer: The Ratio IC50 was 1.17.

Question: Which results are given for `CCN(CC)CCCCCCCCCCOc1ccc(CN(CC)CC)cc1`?
Answer: pIC50 (Acetylcholinesterase): 6.51; pIC50 (Cholinesterase): 7.57; Ratio IC50 [1]: 11.3

Question: What does the source list for `CCN(CC)Cc1ccc(OCCCCCCCCN2CCCCC2)cc1`?
Answer: pIC50 (Acetylcholinesterase): 7.04; pIC50 (Cholinesterase): 8.14; inhibition [2]: Active; Ratio IC50 [1]: 12.5; Activity [3]: Active

Question: With `CCN(CC)Cc1ccc(OCCCCCCCCCCN2CCCCC2)cc1` as the compound, how does the pIC50 (Acetylcholinesterase) read?
Answer: The pIC50 was 6.22.

Question: What about the pIC50 (Cholinesterase) of the same compound?
Answer: Its pIC50 is 7.11.

Question: And the Ratio IC50 [1]?
Answer: The Ratio IC50 was 7.66.

Question: With `CCN(CC)Cc1ccc(OCCCCCCCCN2CCCC2)cc1` as the compound, how does the pIC50 (Acetylcholinesterase) read?
Answer: The pIC50 was 7.08.

Question: What about the pIC50 (Cholinesterase) of the same compound?
Answer: The pIC50 was 7.82.

Question: What about the Ratio IC50 [1] of the same compound?
Answer: The Ratio IC50 was 5.42.

Question: What does the source list for `CCN(CC)Cc1ccc(OCCCCCCCCN2CCN(C)CC2)cc1`?
Answer: pIC50 (Acetylcholinesterase): 6.68; pIC50 (Cholinesterase): 7.96; Ratio IC50 [1]: 18.6

Question: With `CCCCN(CCCC)CCCCCCOc1ccc(CN(CC)CC)cc1` as the compound, how does the pIC50 (Acetylcholinesterase) read?
Answer: Its pIC50 is 6.17.

Question: And the pIC50 (Cholinesterase)?
Answer: The pIC50 was 6.64.

Question: What about the Ratio IC50 [1] of the same compound?
Answer: The Ratio IC50 was 2.92.

Question: Which results are given for `CCN1CCN(CCCCCCCCCCOc2ccc(CN(CC)CC)cc2)CC1`?
Answer: pIC50 (Acetylcholinesterase): 6.24; pIC50 (Cholinesterase): 6.72; Ratio IC50 [1]: 3.1

Question: What does the source list for `CCCCN(CCCC)CCCCCCCCOc1ccc(CN(CC)CC)cc1`?
Answer: pIC50 (Acetylcholinesterase): 6.85; pIC50 (Cholinesterase): 7.77; Ratio IC50 [1]: 8.45

Question: With `CCCCN(CCCC)CCCCCCCCCCOc1ccc(CN(CC)CC)cc1` as the compound, how does the pIC50 (Acetylcholinesterase) read?
Answer: Its pIC50 is 6.59.

Question: What about the pIC50 (Cholinesterase) of the same compound?
Answer: The pIC50 was 7.82.

Question: What about the Ratio IC50 [1] of the same compound?
Answer: Its Ratio IC50 is 16.5.

Question: With `CCN1CCN(CCCCCCOc2ccc(CN(CC)CC)cc2)CC1` as the compound, how does the pIC50 (Acetylcholinesterase) read?
Answer: The pIC50 was 5.79.

Question: And the pIC50 (Cholinesterase)?
Answer: Its pIC50 is 5.66.

Question: And the Ratio IC50 [1]?
Answer: The Ratio IC50 was 0.74.

Question: With `CCN(CC)Cc1ccc(OCCCCCN2CCN(C)CC2)cc1` as the compound, how does the pIC50 (Acetylcholinesterase) read?
Answer: Its pIC50 is 5.61.

Question: What about the pIC50 (Cholinesterase) of the same compound?
Answer: The pIC50 was 5.03.

Question: What about the Ratio IC50 [1] of the same compound?
Answer: Its Ratio IC50 is 0.27.

Question: With `CCCCN(CCCC)CCCCOc1ccc(CN(CC)CC)cc1` as the compound, how does the pIC50 (Acetylcholinesterase) read?
Answer: Its pIC50 is 4.99.

Question: And the pIC50 (Cholinesterase)?
Answer: Its pIC50 is 5.60.

Question: And the Ratio IC50 [1]?
Answer: The Ratio IC50 was 4.01.

Question: What does the source list for `CCN(CC)Cc1ccc(OCCCCCN2CCCCC2)cc1`?
Answer: pIC50 (Acetylcholinesterase): 5.37; pIC50 (Cholinesterase): 6.17; Ratio IC50 [1]: 6.44

Question: With `CCN(CC)Cc1ccc(OCCCCN2CCN(C)CC2)cc1` as the compound, how does the pIC50 (Acetylcholinesterase) read?
Answer: Its pIC50 is 5.25.

Question: And the pIC50 (Cholinesterase)?
Answer: The pIC50 was 5.01.

Question: What about the Ratio IC50 [1] of the same compound?
Answer: Its Ratio IC50 is 0.57.

Question: With `CCN(CC)Cc1ccc(OCCN2CCCCC2)cc1` as the compound, how does the pIC50 (Acetylcholinesterase) read?
Answer: The pIC50 was 4.86.

Question: What about the pIC50 (Cholinesterase) of the same compound?
Answer: Its pIC50 is 5.00.

Question: What about the Ratio IC50 [1] of the same compound?
Answer: The Ratio IC50 was 1.35.

Question: With `CCCN(CCC)CCCCCOc1ccc(CN(CC)CC)cc1` as the compound, how does the pIC50 (Acetylcholinesterase) read?
Answer: Its pIC50 is 5.25.

Question: And the pIC50 (Cholinesterase)?
Answer: Its pIC50 is 5.75.

Question: And the Ratio IC50 [1]?
Answer: The Ratio IC50 was 3.13.

Question: With `CCN(CC)CCCCCCOc1ccc(CN(CC)CC)cc1` as the compound, how does the pIC50 (Acetylcholinesterase) read?
Answer: Its pIC50 is 6.02.

Question: What about the pIC50 (Cholinesterase) of the same compound?
Answer: Its pIC50 is 5.78.

Question: And the Ratio IC50 [1]?
Answer: Its Ratio IC50 is 0.58.

Question: With `CCN(CC)Cc1ccc(OCCCCN2CCCC2)cc1` as the compound, how does the pIC50 (Acetylcholinesterase) read?
Answer: Its pIC50 is 5.47.

Question: And the pIC50 (Cholinesterase)?
Answer: The pIC50 was 5.85.

Question: What about the Ratio IC50 [1] of the same compound?
Answer: The Ratio IC50 was 2.44.

Question: With `CCN(CC)Cc1ccc(OCCCCCCN2CCCC2)cc1` as the compound, how does the pIC50 (Acetylcholinesterase) read?
Answer: The pIC50 was 6.36.

Question: And the pIC50 (Cholinesterase)?
Answer: Its pIC50 is 5.89.

Question: And the Ratio IC50 [1]?
Answer: Its Ratio IC50 is 0.34.
